Measurements taken from ChEMBL document CHEMBL1126254, “Specific inhibition of HIV-1 protease by boronated porphyrins” (J Med Chem, 1992).

Columns and labels:
[1] = target: Human immunodeficiency virus type 2 pol protein (Human immunodeficiency virus 2, UniProt P88142); assay: Inhibition of HIV-2 protease in 5%DMSO
Outline: (§1)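 Purified recombinant HIV PR activity was followed by cleavage of a decapeptide substrate. Incubation was 30–45 min at 37 °C, and hydrolysis products were quantified by HPLC.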

[2] = target: T1, Human immunodeficiency virus type 1 protease (Human immunodeficiency virus 1, UniProt Q72874); assay: Inhibition of HIV-1 protease in 5%DMSO; outline: as §1
[3] = (§2) Cytotoxicity on COS A6 cells in the absence of 10% fetal calf serum(FCS); format: functional; conditions: read-out: LD50 (the source's name)
Outline: (§3)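 COS A6 cells, which are cloned progeny that constitutively release viral capsids, were cultured without fetal calf serum and exposed to compound. Viability was read by MTT stain assay, and the LD50 was derived from it.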

[4] = target: T1, Human immunodeficiency virus type 1 protease; assay: Inhibition of HIV-1 protease in 10% fetal calf serum(FCS)
Outline: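 COS A6 cells, which constitutively release viral capsids, were exposed to inhibitor in Dulbecco's PBS for 15 min. An equal volume of medium with 10% FCS plus inhibitor was then added and incubation continued for 3.75 h. Capsids were isolated from the supernatant, and polyprotein processing was scored as p24 by ELISA.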

[5] = tested on: COS A6; assay: as §2; format: functional; outline: as §3
[6] = target: T1, Human immunodeficiency virus type 1 protease; assay: Inhibitory concentration against HIV-1 protease in the absence of DMSO
Outline: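 The water-soluble dipotassium salt was tested against aspartyl proteases with no DMSO present, and IC50 values were determined.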

[7] = target: HIV-2 protease (Human immunodeficiency virus 2); assay: Inhibitory concentration against HIV-2 protease in the absence of DMSO

Human immunodeficiency virus type 2 pol protein, sequence (P88142 whole entry): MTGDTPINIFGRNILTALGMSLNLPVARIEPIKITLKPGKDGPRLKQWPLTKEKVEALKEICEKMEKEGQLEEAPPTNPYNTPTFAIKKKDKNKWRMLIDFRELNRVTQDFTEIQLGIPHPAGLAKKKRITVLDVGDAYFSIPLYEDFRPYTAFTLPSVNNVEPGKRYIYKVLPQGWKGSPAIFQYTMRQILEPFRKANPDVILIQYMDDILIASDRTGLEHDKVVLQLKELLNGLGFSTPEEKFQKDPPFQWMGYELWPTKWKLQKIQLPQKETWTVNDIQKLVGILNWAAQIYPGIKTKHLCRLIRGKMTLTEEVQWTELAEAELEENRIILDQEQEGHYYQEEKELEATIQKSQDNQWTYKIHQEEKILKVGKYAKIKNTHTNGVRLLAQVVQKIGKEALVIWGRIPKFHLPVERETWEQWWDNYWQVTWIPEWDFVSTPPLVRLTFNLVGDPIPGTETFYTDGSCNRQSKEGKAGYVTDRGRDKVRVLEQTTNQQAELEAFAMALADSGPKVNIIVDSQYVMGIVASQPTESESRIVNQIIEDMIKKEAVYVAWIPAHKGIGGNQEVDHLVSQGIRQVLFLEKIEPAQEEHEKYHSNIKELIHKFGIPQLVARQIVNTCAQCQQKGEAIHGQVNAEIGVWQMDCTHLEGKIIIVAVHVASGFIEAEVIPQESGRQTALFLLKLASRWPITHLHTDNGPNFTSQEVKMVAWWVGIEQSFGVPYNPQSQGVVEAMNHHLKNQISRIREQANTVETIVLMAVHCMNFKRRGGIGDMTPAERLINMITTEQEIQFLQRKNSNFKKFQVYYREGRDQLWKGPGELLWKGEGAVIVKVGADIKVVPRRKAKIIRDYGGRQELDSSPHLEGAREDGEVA

Row | Molecule | IC50 [1] [µM] | IC50 [2] [µM] | CC50 [3] [µM] | IC50 [4] [µM] | CC50 ([3]; COS A6) [µM] | LD50 [5] [µM] | IC50 [6] [µM] | IC50 [7] [µM]
1 | CC1=C(CCC(=O)O)c2cc3[nH]c(cc4[nH]c(cc5nc(cc1n2)C(C)=C5C(COC(=O)C1=CC1)OC(=O)C1=CC1)c(C)c4C(COC(=O)C1=CC1)OC(=O)C1=CC1)c(C)c3CCC(=O)O (stereo in doubt) | 11 | 12 | 250 | > 150 |  |  |  | 
2 | C=CC1=C(C)c2cc3[nH]c(cc4nc(cc5[nH]c(cc1n2)c(C)c5CCC(=O)O)C(CCC(=O)O)=C4C)c(C)c3C=C [PROTOPORPHYRIN] | 500 | 300 |  | > 200 | < 50 |  |  | 
3 | CC1=C(C(COC(=O)c2ccc(N(C)C)cc2)OC(=O)c2ccc(N(C)C)cc2)c2cc3nc(cc4[nH]c(cc5[nH]c(cc1n2)c(C)c5CCC(=O)O)c(CCC(=O)O)c4C)C(C(COC(=O)c1ccc(N(C)C)cc1)OC(=O)c1ccc(N(C)C)cc1)=C3C (stereo unspecified) | 18 | 7 |  | 75 | > 250 |  |  | 
4 | 3-[18-(2-Carboxy-ethyl)-8,13-bis-(1,2-diacetoxy-ethyl)-3,7,12,17-tetramethyl-22,24-dihydro-porphin-2-yl]-propionic acid;Cu complex [listing 1 of 2 here] |  |  |  |  |  | 80 |  | 
5 | CC[C@H](C)[C@H](NC(=O)[C@H](C(C)C)[C@@H](O)[C@H](O)[C@H](CC1CCCCC1)NC(=O)[C@H](Cc1c[nH]cn1)NC(=O)COc1cccc2ccccc12)C(=O)NCc1ccccn1 | 0.03 | < 0.001 |  | 0.75 | 45 |  |  | 
6 | CC1=C(C(COC(=O)c2ccc3ccccc3c2)OC(=O)c2ccc3ccccc3c2)c2cc3nc(cc4[nH]c(cc5[nH]c(cc1n2)c(C)c5CCC(=O)O)c(CCC(=O)O)c4C)C(C(COC(=O)c1ccc2ccccc2c1)OC(=O)c1ccc2ccccc2c1)=C3C (stereo unspecified) | 23 | 14 |  | > 150 | 250 |  |  | 
7 | 3-[18-(2-Carboxy-ethyl)-8,13-bis-(1,2-diacetoxy-ethyl)-3,7,12,17-tetramethyl-22,24-dihydro-porphin-2-yl]-propionic acid;Mn complex |  |  |  |  |  | 70 |  | 
8 | 3-[18-(2-Carboxy-ethyl)-8,13-bis-(1,2-diacetoxy-ethyl)-3,7,12,17-tetramethyl-22,24-dihydro-porphin-2-yl]-propionic acid;Co complex [listing 1 of 2 here] |  |  |  | 25 |  |  |  | 
9 | CC1=C(C(COC(=O)C23C[C@H]4C[C@@H](C2)C[C@@H](C3)C4)OC(=O)C23C[C@H]4C[C@@H](C2)C[C@@H](C3)C4)c2cc3nc(cc4[nH]c(cc5[nH]c(cc1n2)c(C)c5CCC(=O)O)c(CCC(=O)O)c4C)C(C(COC(=O)C12C[C@H]4C[C@@H](C1)C[C@@H](C2)C4)OC(=O)C12C[C@H]4C[C@@H](C1)C[C@@H](C2)C4)=C3C (stereo partly specified) | 13 | 5 |  |  | 250 |  |  | 
10 | CC1=C(C(O)CO)c2cc3nc(cc4[nH]c(cc5[nH]c(cc1n2)c(C)c5CCC(=O)O)c(CCC(=O)O)c4C)C(C(O)CO)=C3C (stereo unspecified) | 480 | 280 |  | > 200 | 250 |  |  | 
11 | CC1=C(C(COC(=O)c2ccccc2)OC(=O)c2ccccc2)c2cc3nc(cc4[nH]c(cc5[nH]c(cc1n2)c(C)c5CCC(=O)O)c(CCC(=O)O)c4C)C(C(COC(=O)c1ccccc1)OC(=O)c1ccccc1)=C3C (stereo unspecified) | 30 | 14 |  | > 100 | 250 |  |  | 
12 | CC1=C(CCC(=O)O)c2cc3[nH]c(cc4[nH]c(cc5nc(cc1n2)C(C)=C5C(COC(=O)C1=CCC1)OC(=O)C1=CCC1)c(C)c4C(COC(=O)C1=CCC1)OC(=O)C1=CCC1)c(C)c3CCC(=O)O (stereo unspecified) | 1.55 | 0.7 |  | 10 | 25 |  | 0.9 | 
13 | 3-[18-(2-Carboxy-ethyl)-8,13-bis-(1,2-diacetoxy-ethyl)-3,7,12,17-tetramethyl-22,24-dihydro-porphin-2-yl]-propionic acid;Cu complex [listing 2 of 2 here] |  |  |  |  |  |  |  | 0.47
14 | 3-[18-(2-Carboxy-ethyl)-8,13-bis-(1,2-diacetoxy-ethyl)-3,7,12,17-tetramethyl-22,24-dihydro-porphin-2-yl]-propionic acid;Co complex [listing 2 of 2 here] |  |  |  |  |  | 150 |  | 
